Our source for the Lactone and Body weight values is ChEMBL document CHEMBL1131202, “Alkyl esters of camptothecin and 9-nitrocamptothecin: synthesis, in vitro pharmacokinetics, toxicity, and antitumor activity” (1998).

Common to all, as to format: functional
Assay [1] is described as follows: In vitro determination of lactone level in human plasma after administration of compound at 1 hour. A digest of the protocol:
(§1)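 Drug (500 ng, in methanol) added to 1 mL of human or mouse plasma and incubated at 37 °C. 100-µL aliquots taken at 0.5–6 h. Analysis by C-8 HPLC (30% acetonitrile/water/0.1% acetic acid) with fluorescence at 347/418 nm. Percent lactone: lactone/total drug for the parent; drug at each time relative to t = 0 for the ester.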

The nature of assay [2]: In vitro determination of lactone level in human plasma after administration of compound at 6 hour. A digest of the protocol:
as §1

Assay [3] has as its system Mus musculus. Description: In vitro determination of lactone level in mouse plasma after administration of compound at 1 hour. A digest of the protocol:
as §1

Assay [4] has as its system Mus musculus. The experiment in a line: In vitro determination of lactone level in mouse plasma after administration of compound at 0 hour. In a few lines: as §1
The subject of assay [5] is Mus musculus. Description: In vitro determination of lactone level in mouse plasma after administration of compound at 6 hour. In a few lines: as §1
A short description of assay [6]: In vitro determination of lactone level in human plasma after administration of compound at 0 hour. A digest of the protocol: as §1
Assay [7] has as its system Mus musculus. Description: Change in the body weight of mice during the test time period after 41 days at a dose of 7 mg/kg.
In assay [8] the test system is Mus musculus. The experiment in a line: Change in the body weight of mice during the test time period after 48 days at a dose of 8 mg/kg.
Assay [9] deals with Mus musculus. The experiment in a line: Change in the body weight of mice during the test time period after 27 days at a dose of 7 mg/kg.
Assay [10] can be described thus: In vitro determination of lactone level in human plasma after administration of compound at 4 hour. In a few lines:
as §1

Assay [11] deals with Mus musculus. Description: Change in the body weight of mice during the test time period after 27 days at a dose of 6 mg/kg.
The test system of assay [12] is Mus musculus. Description: Change in the body weight of mice during the test time period after 21 days at a dose of 7 mg/kg.
Assay [13] has as its system Mus musculus. Description: Change in the body weight of mice during the test time period after 27 days at a dose of 5 mg/kg.
In assay [14] the test system is Mus musculus. Description: Change in the body weight of mice during the test time period after 21 days at a dose of 5 mg/kg.
In assay [15] the test system is Mus musculus. Description: Change in the body weight of mice during the test time period after 56 days at a dose of 8 mg/kg.
Assay [16] concerns Mus musculus. The experiment in a line: Change in the body weight of mice during the test time period after 27 days at a dose of 8 mg/kg.
Assay [17] relates to Mus musculus. Description: Change in the body weight of mice during the test time period after 48 days at a dose of 5 mg/kg.
In assay [18] the test system is Mus musculus. The experiment in a line: Change in the body weight of mice during the test time period after 41 days at a dose of 6 mg/kg.
Assay [19] concerns Mus musculus. Description: Change in the body weight of mice during the test time period after 48 days at a dose of 7 mg/kg.
Assay [20] relates to Mus musculus. Description: Change in the body weight of mice during the test time period after 34 days at a dose of 8 mg/kg.
In assay [21] the test system is Mus musculus. Description: Change in the body weight of mice during the test time period after 34 days at a dose of 5 mg/kg.
In assay [22] the test system is Mus musculus. Description: Change in the body weight of mice during the test time period after 21 days at a dose of 6 mg/kg.
The test system of assay [23] is Mus musculus. Description: Change in the body weight of mice during the test time period after 34 days at a dose of 7 mg/kg.
Assay [24] is described as follows: In vitro determination of lactone level in human plasma after administration of compound at 2 hour. In a few lines: as §1
Assay [25] deals with Mus musculus. Description: Change in the body weight of mice during the test time period after 41 days at a dose of 8 mg/kg.
Assay [26] relates to Mus musculus. Description: Change in the body weight of mice during the test time period after 56 days at a dose of 7 mg/kg.
In assay [27] the test system is Mus musculus. The experiment in a line: Change in the body weight of mice during the test time period after 48 days at a dose of 6 mg/kg.
Assay [28] deals with Mus musculus. The experiment in a line: Change in the body weight of mice during the test time period after 41 days at a dose of 5 mg/kg.
The subject of assay [29] is Mus musculus. Description: Change in the body weight of mice during the test time period after 56 days at a dose of 5 mg/kg.
The test system of assay [30] is Mus musculus. Description: Change in the body weight of mice during the test time period after 21 days at a dose of 8 mg/kg.
Assay [31] deals with Mus musculus. The experiment in a line: Change in the body weight of mice during the test time period after 34 days at a dose of 6 mg/kg.
Assay [32] has as its system Mus musculus. Description: Change in the body weight of mice during the test time period after 56 days at a dose of 6 mg/kg.
Assay [33] relates to Mus musculus. The experiment in a line: In vitro determination of lactone level in mouse plasma after administration of compound at 2 hour. A digest of the protocol:
as §1

Assay [34] deals with Mus musculus. The experiment in a line: In vitro determination of lactone level in mouse plasma after administration of compound at 4 hour. In a few lines:
as §1

The subject of assay [35] is Mus musculus. The experiment in a line: In vitro determination of tlactone level in mouse plasma after administration of compound at 0 hour. In a few lines: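 Mouse plasma (1 mL) was spiked with 500 ng drug in methanol and incubated at 37 °C, with aliquots taken over time starting at t = 0 h. Percent lactone was derived by reverse-phase C-8 HPLC with fluorescence detection and peak-area integration. For parent camptothecins it was lactone/total drug; for esters it was drug at each time point/drug at t = 0 h.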

Regarding `CCC(=O)O[C@]1(CC)C(=O)OCc2c1cc1n(c2=O)Cc2cc3c([N+](=O)[O-])cccc3nc2-1`, the Lactone in [1] came to 93.7%; in [2], 64.4%; in the assay with Mus musculus [3] it was 97.7%; with Mus musculus [4], 100%; in the assay on Mus musculus [5] it was 84.3%; in assay [6], 100%.

For the compound `CC[C@@]1(O)C(=O)OCc2c1cc1n(c2=O)Cc2cc3c([N+](=O)[O-])cccc3nc2-1` [RUBITECAN], the Lactone in assay [1] amounted to 7%; in assay [2] it was 0%; in the assay with Mus musculus [3], 30%; in the assay with Mus musculus [4], 100%; in assay [6], 100%.

As for `CCC(=O)O[C@]1(CC)C(=O)OCc2c1cc1n(c2=O)Cc2cc3ccccc3nc2-1` [CAMPTOTHECIN-20-O-PROPIONATE], the Body weight in the assay on Mus musculus [7] was found to be 31.1 g; with Mus musculus [8] it was 33.9 g; in the assay with Mus musculus [9] it was 31.7 g; in the assay with Mus musculus [11], 33.4 g; in the assay on Mus musculus [12], 30.8 g; in the assay with Mus musculus [13], 33.7 g. In addition, the Body weight in the assay with Mus musculus [14] amounted to 33 g; in the assay on Mus musculus [15], 33.2 g; in the assay on Mus musculus [16] it was 34.1 g; with Mus musculus [17], 32.9 g; in the assay on Mus musculus [18], 33.5 g; with Mus musculus [19], 31.6 g. Also, the Body weight in the assay on Mus musculus [20] was 34 g; in the assay with Mus musculus [21] it was 34.4 g; in the assay on Mus musculus [22], 32.9 g; with Mus musculus [23], 30.6 g; in the assay on Mus musculus [25], 33.4 g; in the assay with Mus musculus [26], 31.5 g. For the same compound, the Body weight was determined as 34 g in the assay on Mus musculus [27]; 33.5 g in the assay on Mus musculus [28]; 33.2 g in the assay on Mus musculus [29]; 32.9 g in the assay on Mus musculus [30]; 33.8 g in the assay on Mus musculus [31]; 32.2 g in the assay with Mus musculus [32]. Further, the Lactone in assay [10] was found to be 68%; in [1] it was 86%; in assay [24], 77%; in assay [2] it was 56%; with Mus musculus [3], 97.5%; with Mus musculus [4], 100%. Also, the Lactone in the assay with Mus musculus [5] came to 85%; in assay [6] it was 100%.

As for `CC[C@@]1(O)C(=O)OCc2c1cc1n(c2=O)Cc2cc3ccccc3nc2-1` [CAMPTOTHECIN], the Lactone in [10] is listed as 0%; in assay [1] it was 12%; in the assay with Mus musculus [33] it was 35%; with Mus musculus [34], 18%; in the assay on Mus musculus [35], 100%; in assay [24] it was 0.5%. Also, the Lactone in assay [2] was found to be 0%; in the assay with Mus musculus [3] it was 42%; in the assay with Mus musculus [5] it was 18%; in assay [6], 100%.
